# In the library only some 3.5% were active in any assay of this set; here they are far more common.
# RGS4 block = inhibitors of human RGS4 | B-score at 10 µM | P49798 | AID 463165 | HEK293 M3R/RGS4 inducible, Fluo-4 calcium flux; stronger effect = higher value; triggered by carbachol at its EC20 | actives 0.45% (n = 310,000);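 active = B-score, a plate-corrected calcium signal, over three deviations above library mean, with baseline fluorescence within five deviations of library mean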;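 also: RGS4 expression induced by doxycycline in cells with stable M3 receptor; B-score is computed from the integrated fluorescence ratio over baseline after carbachol; higher B-score means a larger calcium signal and so more RGS4 inhibition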
# Target sequence (P49798 whole entry, looked up): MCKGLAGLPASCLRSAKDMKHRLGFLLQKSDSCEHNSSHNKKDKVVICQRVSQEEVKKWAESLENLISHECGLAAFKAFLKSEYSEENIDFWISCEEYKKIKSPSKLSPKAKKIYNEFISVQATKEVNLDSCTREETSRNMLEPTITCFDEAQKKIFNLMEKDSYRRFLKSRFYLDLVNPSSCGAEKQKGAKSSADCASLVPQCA
# RGS4 pot = RGS4 potentiation or activation; B-score at 10 µM; HEK293 M3R/inducible RGS4, carbachol calcium flux Fluo4; stronger effect = lower value; actives 0.92% (n = 310,000);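 active = B-score of the integrated calcium signal more than 4 SD below the library mean, with starting fluorescence not abnormally high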;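 also: negative B-score means reduced calcium response which marks RGS4 activation or potentiation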
#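 System – HEK293 FlpIn-TREx cells, stable M3R, doxycycline-inducible RGS4 · Reagent – ECmax carbachol challenge · Times – compound preincubation 20 min at room temperature before agonist · Technique – Fluo4 fluorescence kinetic imaging of calcium · Measure – B score of integrated Fluo4 ratio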
# MrgX1 antag = blocks BAM8-22 activation of human MrgX1 receptor | Q96LB2 | MRGX1-HEK293 calcium flux, Fluo-4, BAM8-22 antagonism; stronger effect = lower value | B-score at 10 µM | actives 1.3% (n = 310,000);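 active = calcium-response B-score plate-corrected more than 3 library SD below zero, starting fluorescence within 5 deviations, no agonist response on first addition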;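 also: peak minus trough fluorescence over baseline after final BAM8-22 challenge near maximal dose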
# Target sequence (Q96LB2 whole entry, looked up): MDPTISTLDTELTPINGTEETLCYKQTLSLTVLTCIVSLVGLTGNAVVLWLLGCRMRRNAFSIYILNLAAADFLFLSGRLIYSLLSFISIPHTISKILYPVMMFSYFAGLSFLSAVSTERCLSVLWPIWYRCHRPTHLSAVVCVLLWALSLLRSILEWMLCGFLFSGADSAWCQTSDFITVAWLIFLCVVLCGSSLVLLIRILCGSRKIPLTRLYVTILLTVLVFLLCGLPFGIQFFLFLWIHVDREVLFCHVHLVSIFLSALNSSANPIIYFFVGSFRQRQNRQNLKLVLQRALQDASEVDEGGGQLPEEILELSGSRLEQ
# MrgX1 ag = agonists of human MrgX1 receptor; Q96LB2; actives 0.44% (n = 310,000); AID 588627; B-score at 10 µM; MrgX1-HEK293 cells, Fluo-4 calcium fluorescence, agonist mode; stronger effect = higher value;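 active = calcium response B-score plate-corrected fluorescence ratio at least 3 library SD, with starting fluorescence B-score inside 5 SD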
#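 Material – MrgX1-expressing HEK293 cells · Input – 15,000 cells seeded per well · Dosing – compound as first of three additions · Times – overnight seeding, then 1 h dark dye loading · Measured by – kinetic Fluo-4 NW fluorescence of intracellular calcium · Read-out – B-scored fluorescence response ratio · Benchmarks – positive and negative control wells on each plate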
# MrgX1 allo act = human MrgX1 positive allosteric modulation, primary screen | Q96LB2 | MrgX1-HEK293, Fluo-4 calcium flux, FDSS; stronger effect = higher value | B-score at 10 µM | actives 0.63% (n = 310,000) | AID 588675;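 active = plate-corrected calcium response at least 3 library SD above typical, normal starting fluorescence, not activating the receptor alone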;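 also: compound read alongside a low EC10 to EC30 dose of BAM8-22 agonist; peak minus trough fluorescence over baseline measured at the second addition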
# MrgX1 ag confirm = human MrgX1 agonism, re-confirmation screen; shares compounds with MrgX1 ag; MrgX1-HEK293, Fluo-4 calcium fluorescence, FDSS; activation, % at 10 µM; actives 78% (n = 600); AID 602412;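 active = calcium signal rise, corrected for plate position, at least 3 library SD high, with starting brightness within 5 such deviations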
# HEK293 Ca flux = MrgX1 antagonist counter-screen hit in parental HEK293 cells | Fluo-4 calcium fluorescence, FDSS | shares compounds with MrgX1 antag | actives 2% (n = 4,000) | AID 624111 | fluorescence ratio F(max-min)/F0 at 10 µM;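 active = duplicate-averaged calcium fluorescence ratio at least three times the standard deviation of buffer wells, a nonspecific response in parental cells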
# HEK293 Ca counter = counter-screen for MrgX1 allosteric activators: effect in parental HEK293 cells; shares compounds with MrgX1 antag; parental HEK293 calcium flux, Fluo-4 fluorescence ratio; stronger effect = higher value; fluorescence ratio F(max-min)/F0 at 10 µM; actives 0.4% (n = 4,000);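 active = calcium fluorescence ratio, averaged over duplicates, at least 3 SD of the buffer-well ratio, meaning a nonspecific response in receptor-free cells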;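 also: untransfected parental HEK293 lacking MrgX1 used as counterscreen for MrgX1 allosteric activators; fluorescence change taken during the second addition on a kinetic imager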
# HEK293 Ca cntr2 = counter-screen for MrgX1 activators: effect in parental HEK293 cells; AID 624115; shares compounds with MrgX1 antag; actives 8.7% (n = 4,000); Fluo-4 calcium fluorescence (FDSS); stronger effect = higher value; fluorescence ratio F(max-min)/F0 at 10 µM;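 active = calcium fluorescence ratio at least three times the spread of buffer wells, meaning a non-specific response in parental cells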
# A number is an active result; i = inactive; nt = no result shown.
SMILES,RGS4 block,RGS4 pot,MrgX1 antag,MrgX1 ag,MrgX1 allo act,MrgX1 ag confirm,HEK293 Ca flux,HEK293 Ca counter,HEK293 Ca cntr2
Oc1c(C(c2ccccn2)N2CCCCC2)cc(Cl)c2cccnc12 (stereo not given),i,i,i,32,i,97%,i,i,i
CCN1C(Nc2ccccc2)=NC[C@@H]1CC(C)C,i,i,i,i,i,nt,nt,nt,nt
CCCN1CCN(CCCNC(=O)CN2C(=O)C(CC)Oc3ccccc32)CC1 (stereo not given),i,i,i,i,i,nt,nt,nt,nt
O=C(CN1CCCC1)N1CCCc2ccccc21,i,i,i,i,i,nt,nt,nt,nt
Cc1cc(Nc2cc(Cl)cc(Cl)c2)nc(N)n1,i,i,i,40,i,243%,i,i,i
Cc1[nH][nH]c(=O)c1C(c1ccc(-c2ccc(F)cc2)o1)c1c(C)[nH][nH]c1=O,i,i,i,40,i,216%,i,i,46
CSCCC(NC(=O)c1ccco1)C(=O)OC(C)C(=O)NC(=O)NC1CCCCC1 (stereo not given),i,i,i,92,i,397%,i,i,86
CCCCNc1cc(C)nc(NCc2ccccc2)n1,i,i,i,29,i,241%,i,i,i
Cc1cccc(NC(=S)NNC(=O)c2ccc(Br)o2)c1,i,i,i,i,i,nt,nt,nt,nt
COc1ccc(CSC2=NCCN2)cc1Br,i,i,i,i,i,nt,nt,nt,nt
COc1ccc(C(c2nnnn2Cc2ccccc2)N2CCN(c3ccccc3)CC2)cc1 (stereo not given),i,i,i,i,i,nt,nt,nt,nt
CCCOc1ccc(-c2csc3ncn(Cc4ccc(C(=O)O)cc4)c(=O)c23)cc1,i,i,i,32.2,i,203.9%,i,i,i
O=C(CN(Cc1ccco1)C(=O)c1ccc(N2CCCC2=O)cc1)Nc1ccccc1C(F)(F)F,i,i,i,i,i,nt,nt,nt,nt
C#CCOCCOCCOCCNc1nc(N2CCN(C(=O)CCCCCCCCCCNC(=O)[C@@H](CCC(=O)O)n3cc(CCCCCN)nn3)CC2)nc(N2CCN(C(=O)CCCCCCCCCCNC(=O)[C@H]([C@@H](C)CC)n3cc(CCCCCN)nn3)CC2)n1,nt,nt,i,i,i,nt,nt,nt,nt
O=C(Nc1ccc(S(=O)(=O)N2CCCC2)cc1)c1ccc(OCC2CCCO2)cc1 (stereo not given),i,i,i,i,i,nt,nt,nt,nt
COc1nc(OC)nc(N2CCC(NC(=O)C(Cc3cccc(OC)c3OC)NC(C)=O)CC2)n1 (stereo not given),i,i,i,i,i,nt,nt,nt,nt
Cc1ccccc1C(=O)NNC(=S)NC(=O)c1cccs1,i,i,i,79,i,651%,i,i,130
Cn1c(=O)c(-c2ccccc2[N+](=O)[O-])c(Cl)c2ccccc21,i,i,i,i,i,nt,nt,nt,nt
O=C1CCCCCN1Sc1ccccc1,i,i,i,30,i,123%,i,i,i
COc1ccc(-c2csc(NC(=O)CS(=O)(=O)c3ccc(F)cc3)n2)cc1OC,i,i,i,55,i,i,i,i,i
COc1cc(C(=O)NC(=S)NNC(=O)[C@H]2C[C@@H]2c2ccccc2)cc(OC)c1OC,i,i,i,96,i,386%,i,i,76
Cc1ccc(N/C(N)=N/c2nc(C)cc(N3CCCCC3)n2)c(C)c1,i,i,i,34,i,137%,i,i,i
CCN(c1nc(N)c(C(=O)N=C(N)N)nc1Cl)C(C)C,i,i,i,36,i,233%,i,i,i
O=C(COc1coc(CN2CCc3ccccc3C2)cc1=O)Nc1ccccc1F,i,i,i,i,i,nt,nt,nt,nt
c1ccc(Sc2nc(N3CCCCC3)nc(N3CCCCC3)n2)nc1,i,i,i,35,i,211%,i,i,59
CCN(CC(=O)NCc1cccs1)C(=O)c1ccc(NS(=O)(=O)c2ccc(F)cc2)cc1,i,i,i,i,i,nt,nt,nt,nt
COc1ccc(Cl)cc1NC(=O)CSc1nnc(Cc2ccc(C)cc2)c(=O)[nH]1,i,i,i,36,i,160%,i,i,i
Cc1cccc(CCN2CCN=C2Nc2ccccc2)c1,nt,nt,i,50.5,i,278.5%,i,i,67.4
